Laboratory results from ChEMBL document CHEMBL1157579, “Discovery of potent sulfonamide P4-capped ketoamide second generation inhibitors of hepatitis C virus NS3 serine protease with favorable pharmacokinetic profiles in preclinical species” (Bioorg Med Chem, 2010).

Experiments:
Hepatitis C virus = assay: Antiviral activity against Hepatitis C virus genotype 1 by replicon assay; assay type: functional, organism-based, Hepacivirus hominis
[1] = Inhibition of HCV NS4A-tethered single chain NS3 serine protease assessed as Ac-DTEDVVP(Nva)- O-PAP substrate hydrolysis by spectrophotometric assay; design: species or system Hepacivirus hominis
In short: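 Ki* reported for a single P1 diastereomer, within twofold at 95% confidence limit.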

[2] = Selectivity index, ratio of Ki for HNE to Ki for NS4A-tethered single chain NS3 serine protease
In short: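 Compounds tested against human neutrophil elastase as a counter-protease; selectivity expressed as HNE Ki divided by HCV NS3 protease Ki.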

[3] = AUC (0 to 6 hrs) in rat at 10 mg/kg, po; assay type: ADME, organism-based; design: time < 6 hr, dose 10 mg/kg, route oral; settings: plasma
[4] = AUC (0 to 6 hrs) in dog at 2 mg/kg, po; assay type: ADME, organism-based, Canis lupus familiaris; design: time < 6 hr, dose 2 mg/kg, route oral; settings: plasma
[5] = AUC (0 to 6 hrs) in monkey at 10 mg/kg, po; assay type: ADME, organism-based, Macaca mulatta; design: time < 6 hr, dose 10 mg/kg, route oral; settings: rhesus monkey, plasma
[6] = AUC (0 to 6 hrs) in dog at 3 mg/kg, po; assay type: ADME, organism-based, Canis lupus familiaris; design: time < 6 hr, dose 3 mg/kg, route oral; settings: plasma

EC90 (Hepatitis C virus) | Ki [1] | Ratio Ki [2] | AUC(0-t) at 6 h [3] | AUC(0-t) at 6 h [4] | AUC(0-t) at 6 h [5] | AUC(0-t) at 6 h [6] | SMILES
105 nM | 11 nM | 959 | – | – | – | – | CCCC[C@H](NC(=O)[C@@H]1[C@@H]2[C@H](CN1C(=O)[C@@H](NC(=O)NC1(CS(=O)(=O)N(C)C3CC3)CCCCC1)C(C)(C)C)C2(C)C)C(=O)C(=O)NC1CC1
55 nM | 8 nM | 36 | 0.6 µM·h | 0.2 µM·h | – | – | CCC[C@H](NC(=O)[C@@H]1[C@@H]2[C@H](CN1C(=O)[C@@H](NC(=O)NC1(CS(=O)(=O)N(C)C(C)(C)C)CCCCC1)C(C)(C)C)C2(C)C)C(=O)C(=O)NC1CC1
55 nM | 8 nM | 82 | 1.8 µM·h | 6.9 µM·h | 3.3 µM·h | – | CCC[C@H](NC(=O)[C@@H]1[C@@H]2[C@H](CN1C(=O)[C@@H](NC(=O)NC1(CS(=O)(=O)N(C)C3CC3)CCCCC1)C(C)(C)C)C2(C)C)C(=O)C(=O)NC1CC1
20 nM | 4 nM | 340 | 0.1 µM·h | – | – | – | CCC[C@H](NC(=O)[C@@H]1[C@@H]2[C@H](CN1C(=O)[C@@H](NC(=O)NC1(C3CCN(C4CC4)S3(=O)=O)CCCCC1)C(C)(C)C)C2(C)C)C(=O)C(=O)NC1CC1 (single isomer, unassigned)
75 nM | 6 nM | 2480 | 0.9 µM·h | 4 µM·h | 5.4 µM·h | – | CN(C1CC1)S(=O)(=O)CC1(NC(=O)N[C@H](C(=O)N2CC3C([C@H]2C(=O)N[C@@H](CCC2CC2)C(=O)C(=O)NC2CC2)C3(C)C)C(C)(C)C)CCCCC1 (single isomer, unassigned)
– | 14 nM | – | 0.1 µM·h | – | 0.3 µM·h | 3.1 µM·h | CC(C)(C)NC(=O)N[C@H](C(=O)N1C[C@H]2[C@@H]([C@H]1C(=O)NC(CC1CCC1)C(=O)C(N)=O)C2(C)C)C(C)(C)C (stereo partly drawn) [BOCEPREVIR]
60 nM | 15 nM | 113 | 2.2 µM·h | 1.4 µM·h | – | – | CN(C1CC1)S(=O)(=O)CC1(NC(=O)N[C@H](C(=O)N2C[C@H]3[C@@H]([C@H]2C(=O)N[C@@H](CC2CC2)C(=O)C(=O)NC2CC2)C3(C)C)C(C)(C)C)CCCCC1
80 nM | 7 nM | – | 0.8 µM·h | 0.8 µM·h | – | – | CCC[C@H](NC(=O)[C@@H]1[C@@H]2[C@H](CN1C(=O)[C@@H](NC(=O)NC1(CS(=O)(=O)N3CCC3)CCCCC1)C(C)(C)C)C2(C)C)C(=O)C(=O)NC1CC1
55 nM | 6 nM | 82 | 0.6 µM·h | 6.1 µM·h | 0.1 µM·h | – | CCC[C@H](NC(=O)[C@@H]1[C@@H]2[C@H](CN1C(=O)[C@@H](NC(=O)NC1(CS(=O)(=O)N(C)C)CCCCC1)C(C)(C)C)C2(C)C)C(=O)C(=O)NC1CC1
45 nM | 2.8 nM | – | 0.1 µM·h | 0.2 µM·h | – | – | CCC[C@H](NC(=O)[C@@H]1[C@@H]2[C@H](CN1C(=O)[C@@H](NC(=O)NC1(CS(=O)(=O)N(C)C(C)(C)CF)CCCCC1)C(C)(C)C)C2(C)C)C(=O)C(=O)NC1CC1
– | 22 nM | – | – | – | – | – | CCC[C@H](NC(=O)[C@@H]1[C@@H]2[C@H](CN1C(=O)[C@@H](NC(=O)NC1([C@H](C)S(=O)(=O)N(C)C)CCCCC1)C(C)(C)C)C2(C)C)C(=O)C(=O)NC1CC1
90 nM | 7 nM | – | 0.3 µM·h | 0.2 µM·h | – | – | CCC[C@H](NC(=O)[C@@H]1[C@@H]2[C@H](CN1C(=O)[C@@H](NC(=O)NC1(CS(=O)(=O)N(C)C3CCC3)CCCCC1)C(C)(C)C)C2(C)C)C(=O)C(=O)NC1CC1
65 nM | 5 nM | 131 | 1 µM·h | 7.9 µM·h | – | – | CCC[C@H](NC(=O)[C@@H]1[C@@H]2[C@H](CN1C(=O)[C@@H](NC(=O)NC1(CS(=O)(=O)N(CC)C3CC3)CCCCC1)C(C)(C)C)C2(C)C)C(=O)C(=O)NC1CC1
20 nM | 49 nM | 55 | – | – | 0.05 µM·h | – | CC(C)(C)[C@H](NC(=O)NC1(C(=O)OCc2ccccc2)CCCCC1)C(=O)N1C[C@H]2[C@@H]([C@H]1C(=O)NC(CC1CC1)C(=O)C(N)=O)C2(C)C (stereo partly drawn)
45 nM | 8 nM | 135 | 0.3 µM·h | 0.3 µM·h | – | – | CCC[C@H](NC(=O)[C@@H]1[C@@H]2[C@H](CN1C(=O)[C@@H](NC(=O)NC1(CS(=O)(=O)N3CCOCC3)CCCCC1)C(C)(C)C)C2(C)C)C(=O)C(=O)NC1CC1
55 nM | 4 nM | 20 | – | 0.1 µM·h | – | – | C#CCCC(NC(=O)[C@@H]1[C@@H]2[C@H](CN1C(=O)[C@@H](NC(=O)N[C@H](C(=O)C1CC1)C1CCCCC1)C(C)(C)C)C2(C)C)C(=O)C(=O)NC1CC1 (stereo partly drawn)
100 nM | 6 nM | – | 1.7 µM·h | 0.5 µM·h | – | – | CCC[C@H](NC(=O)[C@@H]1[C@@H]2[C@H](CN1C(=O)[C@@H](NC(=O)NC1(CS(=O)(=O)N(C(C)C)C3CC3)CCCCC1)C(C)(C)C)C2(C)C)C(=O)C(=O)NC1CC1
20 nM | 4 nM | 340 | 0.1 µM·h | – | – | – | CCC[C@H](NC(=O)[C@@H]1[C@@H]2[C@H](CN1C(=O)[C@@H](NC(=O)NC1([C@@H]3CCN(C)S3(=O)=O)CCCCC1)C(C)(C)C)C2(C)C)C(=O)C(=O)NC1CC1
300 nM | 15 nM | 58 | – | – | – | – | CCC[C@H](NC(=O)[C@@H]1[C@@H]2[C@H](CN1C(=O)[C@@H](NC(=O)NC1(CS(=O)(=O)NC)CCCCC1)C(C)(C)C)C2(C)C)C(=O)C(=O)NC1CC1
70 nM | 7 nM | 97 | 0.9 µM·h | 0.2 µM·h | – | – | CCC[C@H](NC(=O)[C@@H]1[C@@H]2[C@H](CN1C(=O)[C@@H](NC(=O)NC1(CS(=O)(=O)N(C)C(C)C)CCCCC1)C(C)(C)C)C2(C)C)C(=O)C(=O)NC1CC1
135 nM | 9 nM | – | – | – | – | – | CCC[C@H](NC(=O)[C@@H]1[C@@H]2[C@H](CN1C(=O)[C@@H](NC(=O)NC1(CS(=O)(=O)N(C)CC3CC3)CCCCC1)C(C)(C)C)C2(C)C)C(=O)C(=O)NC1CC1
65 nM | 9 nM | 64 | 1.5 µM·h | 0.5 µM·h | 0.1 µM·h | – | CCC[C@H](NC(=O)[C@@H]1[C@@H]2[C@H](CN1C(=O)[C@@H](NC(=O)NC1(CS(=O)(=O)N(C)CC)CCCCC1)C(C)(C)C)C2(C)C)C(=O)C(=O)NC1CC1
85 nM | 2 nM | – | 0.6 µM·h | 0.1 µM·h | – | – | CCC[C@H](NC(=O)C1[C@@H]2[C@H](CN1C(=O)[C@@H](NC(=O)NC1([C@@H](C)S(=O)(=O)N(C)C)CCCCC1)C(C)(C)C)C2(C)C)C(=O)C(=O)NC1CC1 (stereo partly drawn)
